Reference: ChEMBL document CHEMBL4425125, “Development of a Dual-Acting Antibacterial Agent (TNP-2092) for the Treatment of Persistent Bacterial Infections” (J Med Chem, 2016)
Values after ≈ are worked out from the molar mass of the structure shown.

Experiments:
[1] = test system: Staphylococcus aureus; assay: Bactericidal activity against methicillin-sensitive Staphylococcus aureus 29213 infected in mouse macrophages assessed as induction of bacterial kill at 4 ug/ml in presence of 4 ug/ml rifampin after 24 hrs; format: functional
[2] = test system: Staphylococcus aureus; assay: Antimicrobial activity against Staphylococcus aureus isogenic forms expressing parC S80F mutant; format: functional
How it was run: (§1)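 MIC (μg/mL) on otherwise isogenic derivatives of S. aureus ATCC 29213 that carry the rifamycin-resistance allele rpoB H481Y and/or the quinolone-resistance alleles parC S80F and gyrA S84L. The wild-type parent is the reference strain. MICs were determined both by agar dilution and by broth dilution, tested side by side on the same panel.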

[3] = test system: Staphylococcus aureus; assay: Antimicrobial activity against Staphylococcus aureus isogenic forms expressing rpoB H481Y and parC S80F mutant; format: functional; how it was run: as §1
[4] = test system: Staphylococcus aureus; assay: Bactericidal activity against methicillin-resistant Staphylococcus aureus 67-0; format: functional
[5] = target: Topoisomerase IV (Staphylococcus aureus) (UniProt P0C1U9+P0C1S7)
[6] = target: DNA gyrase (Staphylococcus aureus) (UniProt P0A0K8+P20831)
[7] = test system: Staphylococcus aureus
[8] = target: DNA topoisomerase 2-alpha (Homo sapiens) (UniProt P11388)
[9] = test system: Staphylococcus aureus; assay: Antimicrobial activity against Staphylococcus aureus isogenic forms expressing gyrA S84L mutant; format: functional
[10] = test system: Staphylococcus aureus; assay: Antimicrobial activity against wild type Staphylococcus aureus; format: functional
[11] = test system: Staphylococcus aureus; assay: Antimicrobial activity against Staphylococcus aureus isogenic forms expressing gyrA S84L and parC S80F mutant; format: functional; how it was run: as §1
[12] = test system: Staphylococcus aureus; assay: Antimicrobial activity against Staphylococcus aureus isogenic forms expressing rpoB H481Y mutant; format: functional
[13] = test system: Staphylococcus aureus; assay: Antimicrobial activity against Staphylococcus aureus isogenic forms expressing rpoB H481Y and gyrA S84L mutant; format: functional
[14] = test system: Staphylococcus aureus; assay: Antimicrobial activity against Staphylococcus aureus isogenic forms expressing rpoB H481Y/gyrA S84L/parC S80F mutant; format: functional; how it was run: as §1

Row | Structure (SMILES) | Activity [1] | MIC [2] | MIC [3] | MBC [4] | CC50 [5] | CC50 [6] | CC50 [7] | CC50 [8] | MIC [9] | MIC [10] | MIC [11] | MIC [12] | MIC [13] | MIC [14]
1 | COc1c(N2C[C@@H]3CCCN[C@@H]3C2)c(F)cc2c(=O)c(C(=O)O)cn(C3CC3)c12 [MOXIFLOXACIN] | <=99.9% | – | – | – | – | – | – | – | – | – | – | – | – | –
2 | O=C(O)c1cn(C2CC2)c2cc(N3CCNCC3)c(F)cc2c1=O [CIPROFLOXACIN] | – | 2 µg/mL (≈ 6.04 µM) | 2 µg/mL (≈ 6.04 µM) | 16 µg/mL (≈ 48.3 µM) | 0.4 µM | 5 µM | 31 µM | > 150 µM | – | – | – | – | – | –
3 | COc1c(N2CCNC(C)C2)c(F)cc2c(=O)c(C(=O)O)cn(C3CC3)c12 (stereo not given) [GATIFLOXACIN] | – | 0.25 µg/mL (≈ 0.666 µM) | 0.25 µg/mL (≈ 0.666 µM) | – | 0.2 µM | 0.7 µM | 13 µM | > 150 µM | 0.12 µg/mL (≈ 0.32 µM) | 0.06 µg/mL (≈ 0.16 µM) | 8 µg/mL (≈ 21.3 µM) | 0.06 µg/mL (≈ 0.16 µM) | 0.12 µg/mL (≈ 0.32 µM) | 8 µg/mL (≈ 21.3 µM)
